Data: ChEMBL document CHEMBL1287688 (Bioorg Med Chem, 2010)

Key:
[1] = Displacement of [3H]di-o-tolylguanidine from sigma2 receptor rat liver membranes after 180 mins scintillation counting; assay type: cell membranes, Membrane
[2] = target: T1, Glutamate NMDA receptor; GRIN1/GRIN2B (Homo sapiens, UniProt Q05586+Q13224); assay: Displacement of [3H]ifenprodil from human recombinant NR1-1a/NR2B receptor expressed in mouse L(tk-) cells after 120 mins by scintillation counting; assay type: cell-based
[3] = target: Sigma non-opioid intracellular receptor 1 (Cavia porcellus, UniProt Q60492); assay: Displacement of [3H](+)-pentazocine from sigma1 receptor guinea pig brain after 180 mins scintillation counting
Mus musculus [4] = assay: Toxicity in mouse assessed as diarrhea at 100 mg/kg, ip after 30 mins; assay type: organism-based; design: dose 100 mg/kg, route intraperitoneal; settings: in vivo, 0.5 h
In short: (§1)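 Mice (Irwin test) received increasing intraperitoneal doses of 1-100 mg/kg body weight. Behaviour was then observed for 24 h.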

[5] = Half life in rat liver microsomes; assay type: ADME, Microsome
In short: (§2)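 Test article incubated with liver microsomes prepared from mouse, rat and human; half-life determined.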

[6] = Half life in human liver microsomes; assay type: ADME, Microsome; in short: as §2
[7] = Half life in mouse liver microsomes; assay type: ADME, Microsome; in short: as §2
Mus musculus [8] = assay: Toxicity in mouse assessed as unusual reactions at 1 to 100 mg/kg, ip after 24 hrs; assay type: organism-based; design: dose 1-100 mg/kg, route intraperitoneal; settings: in vivo; in short: as §1
[9] = target: T2, Amine oxidase [flavin-containing] B (Homo sapiens, UniProt P27338); assay: Displacement of radiolabeled kynuramine from MAO-B at 1 to 3 uM
T2 sequence (P27338 whole entry): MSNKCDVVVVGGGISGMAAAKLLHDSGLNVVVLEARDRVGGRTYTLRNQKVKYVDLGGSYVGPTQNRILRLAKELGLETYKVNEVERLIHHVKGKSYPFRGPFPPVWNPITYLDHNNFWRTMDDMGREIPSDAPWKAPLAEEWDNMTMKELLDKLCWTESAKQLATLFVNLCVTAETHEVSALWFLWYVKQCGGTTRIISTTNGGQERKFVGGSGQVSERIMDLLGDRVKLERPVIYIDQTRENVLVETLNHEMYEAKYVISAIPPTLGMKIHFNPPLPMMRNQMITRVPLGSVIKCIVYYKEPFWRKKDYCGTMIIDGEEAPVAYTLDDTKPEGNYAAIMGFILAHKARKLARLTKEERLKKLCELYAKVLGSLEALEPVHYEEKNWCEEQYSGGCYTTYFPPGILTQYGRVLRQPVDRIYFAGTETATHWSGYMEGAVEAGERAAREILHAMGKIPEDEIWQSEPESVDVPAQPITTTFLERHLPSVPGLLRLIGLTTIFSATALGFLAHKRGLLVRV
In short: (§3)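 Broad radioligand competition screen against more than 100 receptors, transporters and enzymes, with test concentrations of 1-3 µM. Targets and radioligands are listed only in supplementary data. hERG IC50 was estimated.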

[10] = target: T3, Amine oxidase [flavin-containing] A (Homo sapiens, UniProt P21397); assay: Displacement of radiolabeled kynuramine from MAO-A at 1 to 3 uM; in short: as §3
T3 sequence (P21397 whole entry): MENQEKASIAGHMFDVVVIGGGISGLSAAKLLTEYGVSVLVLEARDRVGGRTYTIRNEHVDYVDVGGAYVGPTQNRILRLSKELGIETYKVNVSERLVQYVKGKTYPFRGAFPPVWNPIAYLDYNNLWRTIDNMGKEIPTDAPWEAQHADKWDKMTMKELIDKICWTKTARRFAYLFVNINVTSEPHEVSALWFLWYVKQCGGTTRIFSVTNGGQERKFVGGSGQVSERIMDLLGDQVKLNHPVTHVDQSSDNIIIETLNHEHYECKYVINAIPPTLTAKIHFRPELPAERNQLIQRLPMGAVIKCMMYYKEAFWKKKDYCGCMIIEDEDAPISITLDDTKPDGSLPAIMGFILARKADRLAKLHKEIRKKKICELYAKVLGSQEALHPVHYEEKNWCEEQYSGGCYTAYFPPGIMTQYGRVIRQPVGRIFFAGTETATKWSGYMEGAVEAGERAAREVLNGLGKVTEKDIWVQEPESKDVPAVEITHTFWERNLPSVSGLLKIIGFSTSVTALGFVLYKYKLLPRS

[11] = target: T4, UDP-glucuronosyltransferase 1A1 (Homo sapiens, UniProt P22309); assay: Displacement of radiolabeled scopoletin from UGT1A1 at 1 to 3 uM; in short: as §3
T4 sequence (P22309 whole entry): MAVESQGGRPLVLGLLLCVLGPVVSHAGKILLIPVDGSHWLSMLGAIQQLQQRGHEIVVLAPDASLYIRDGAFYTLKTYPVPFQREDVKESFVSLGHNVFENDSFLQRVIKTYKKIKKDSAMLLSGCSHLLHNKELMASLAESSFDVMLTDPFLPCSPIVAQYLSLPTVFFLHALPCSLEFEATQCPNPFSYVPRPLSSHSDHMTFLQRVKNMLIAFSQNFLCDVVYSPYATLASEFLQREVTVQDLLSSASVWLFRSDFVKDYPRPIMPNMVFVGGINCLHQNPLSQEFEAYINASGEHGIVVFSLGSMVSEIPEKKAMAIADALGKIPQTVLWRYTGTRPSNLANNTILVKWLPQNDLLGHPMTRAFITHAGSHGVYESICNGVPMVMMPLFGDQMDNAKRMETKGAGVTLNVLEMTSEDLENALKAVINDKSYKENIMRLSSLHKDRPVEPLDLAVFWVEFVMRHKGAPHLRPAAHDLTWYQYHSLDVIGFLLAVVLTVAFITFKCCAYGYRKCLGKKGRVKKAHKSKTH

[12] = target: T1, Glutamate NMDA receptor; GRIN1/GRIN2B; assay: Antagonist activity at human recombinant NR1-1a/NR2B receptor expressed in mouse L(tk-) cells assessed as inhibition of (S)-glutamate/glycine-stimulated excitotoxicity treated 30 mins before (S)-glutamate/glycine challenge measured after 4 hrs by LDH release assay; assay type: functional, cell-based
In short: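 L13-E6 mouse L(tk-) cells stably expressing NR1-1a/NR2B; compounds (1 nM-10 µM, in DMSO) preincubated 30 min, then (S)-glutamate plus glycine (10 µM each) added, 4 h further incubation. LDH in supernatant measured; 0% = no agonist with 100 µM ketamine, 100% = glutamate/glycine without ketamine. At least three experiments, six replicates per concentration; IC50 calculated from curves.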

[13] = Selectivity ratio of Ki for guinea pig sigma1 receptor to Ki for human recombinant NR1a/NR2B receptor

Chain of Sigma non-opioid intracellular receptor 1 (Q60492 whole entry): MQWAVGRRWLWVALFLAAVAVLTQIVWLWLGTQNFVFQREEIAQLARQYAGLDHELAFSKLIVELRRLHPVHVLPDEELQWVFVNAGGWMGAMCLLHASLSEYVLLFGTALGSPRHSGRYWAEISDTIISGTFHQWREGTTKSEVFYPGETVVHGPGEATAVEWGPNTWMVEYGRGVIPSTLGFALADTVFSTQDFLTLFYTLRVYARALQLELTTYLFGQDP
T1 sequence (Q13224 whole entry, other chains not shown): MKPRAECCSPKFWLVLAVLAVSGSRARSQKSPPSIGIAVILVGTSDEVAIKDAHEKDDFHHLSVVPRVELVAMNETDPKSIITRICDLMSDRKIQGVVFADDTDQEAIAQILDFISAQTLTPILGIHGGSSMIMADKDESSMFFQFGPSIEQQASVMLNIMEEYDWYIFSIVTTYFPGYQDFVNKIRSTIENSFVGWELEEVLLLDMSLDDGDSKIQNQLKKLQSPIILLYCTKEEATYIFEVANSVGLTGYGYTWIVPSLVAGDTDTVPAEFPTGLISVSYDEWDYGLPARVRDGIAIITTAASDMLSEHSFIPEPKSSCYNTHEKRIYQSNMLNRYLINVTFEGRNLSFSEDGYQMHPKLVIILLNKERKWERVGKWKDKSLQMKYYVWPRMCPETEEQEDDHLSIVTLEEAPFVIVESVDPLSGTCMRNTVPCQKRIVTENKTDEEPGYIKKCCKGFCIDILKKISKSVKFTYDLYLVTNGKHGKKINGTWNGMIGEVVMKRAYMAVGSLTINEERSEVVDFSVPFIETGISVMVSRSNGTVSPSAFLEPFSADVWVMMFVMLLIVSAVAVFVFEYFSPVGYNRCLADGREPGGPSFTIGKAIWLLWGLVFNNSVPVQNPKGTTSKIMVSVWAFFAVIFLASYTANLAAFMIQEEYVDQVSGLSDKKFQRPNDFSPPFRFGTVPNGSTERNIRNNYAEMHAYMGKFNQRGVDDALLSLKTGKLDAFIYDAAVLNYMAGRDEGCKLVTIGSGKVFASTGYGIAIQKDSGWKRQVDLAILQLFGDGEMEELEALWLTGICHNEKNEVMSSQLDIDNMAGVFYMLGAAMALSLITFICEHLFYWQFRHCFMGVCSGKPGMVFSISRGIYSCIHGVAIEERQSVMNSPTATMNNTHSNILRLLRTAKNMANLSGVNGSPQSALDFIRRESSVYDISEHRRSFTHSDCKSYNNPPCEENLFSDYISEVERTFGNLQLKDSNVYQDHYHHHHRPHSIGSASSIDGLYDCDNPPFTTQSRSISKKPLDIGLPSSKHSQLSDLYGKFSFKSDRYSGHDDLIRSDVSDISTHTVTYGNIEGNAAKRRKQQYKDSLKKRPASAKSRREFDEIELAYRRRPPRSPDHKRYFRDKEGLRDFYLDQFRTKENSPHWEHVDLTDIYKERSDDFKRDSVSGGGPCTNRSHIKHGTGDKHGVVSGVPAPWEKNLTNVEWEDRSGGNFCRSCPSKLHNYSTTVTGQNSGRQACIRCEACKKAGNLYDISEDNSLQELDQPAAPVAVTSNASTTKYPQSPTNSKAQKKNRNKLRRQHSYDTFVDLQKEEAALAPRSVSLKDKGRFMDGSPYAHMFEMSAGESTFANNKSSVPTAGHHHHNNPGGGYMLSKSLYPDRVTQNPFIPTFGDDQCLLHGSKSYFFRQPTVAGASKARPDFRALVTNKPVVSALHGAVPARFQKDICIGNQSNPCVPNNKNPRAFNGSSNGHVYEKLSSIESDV

Row | Structure (SMILES) | Ki [1] | Ki [2] | Ki [3] | further results
1 | OC1CN(CCCSc2ccccc2)CCc2cc(OCc3ccccc3)ccc21 (racemic) | 0.653 µM | 0.041 µM | – | –
2 | OC1CN(Cc2ccc(N3CCCCC3)cc2)CCc2cc(OCc3ccccc3)ccc21 (racemic) | 6.43 µM | 1.31 µM | 0.604 µM | –
3 | Oc1ccc2c(c1)CCN([C@H]1CO[C@H](c3ccccc3)OC1)CC2O (mixture of isomers) | > 1 µM | > 1 µM | > 1 µM | –
4 | Oc1ccc2c(c1)CCN(CCCCc1ccccc1)CC2O (racemic) | 18 µM | 0.014 µM | – | Activity (Mus musculus [4]): Toxic; half-life [5]: < 3 min; half-life [6]: 21 min; half-life [7]: 28 min; Activity (Mus musculus [8]): Non-toxic; Activity [9]: Not Active; Activity [10]: Not Active; Activity [11]: Not Active; IC50 [12]: 0.0184 µM
5 | COc1ccc(C2(CCCN3CCc4cc(OCc5ccccc5)ccc4C(O)C3)OCC(C)(C)CO2)cc1 (racemic) | > 1 µM | 0.661 µM | > 1 µM | –
6 | O=C(CCCN1CCc2cc(O)ccc2C(O)C1)c1ccc(F)cc1 (racemic) | 0.033 µM | 0.036 µM | 1.05 µM | –
7 | Oc1ccc2c(c1)CCN([C@H]1CC[C@@H](c3ccccc3)CC1)CC2O (mixture of isomers) | 0.0086 µM | 0.0033 µM | 0.123 µM | IC50 [12]: 12.1 µM
8 | OC1CN([C@H]2CC[C@@H](c3ccccc3)CC2)CCc2cc(OCc3ccccc3)ccc21 (some centres not stated) | 0.311 µM | 0.139 µM | 0.01 µM | Ratio Ki [13]: 14
9 | OC1CN(Cc2cccc(-c3ccccc3)c2)CCc2cc(OCc3ccccc3)ccc21 (racemic) | > 1 µM | 1.21 µM | > 1 µM | –
10 | O=C(CCCN1CCc2cc(OCc3ccccc3)ccc2C(O)C1)c1ccc(F)cc1 (racemic) | 1.05 µM | 0.151 µM | 0.293 µM | –
12 | O=S(=O)(CCCN1CCc2cc(O)ccc2C(O)C1)c1ccccc1 (racemic) | 0.653 µM | > 1 µM | > 1 µM | –
13 | Oc1ccc2c(c1)CCN(CCCOc1ccccc1)CC2O (racemic) | 0.0059 µM | 0.02 µM | 0.17 µM | –
14 | OC(CN1CCC(Cc2ccc(F)cc2)CC1)c1ccc(Cl)cc1 (configuration not stated) [ELIPRODIL] | – | 0.013 µM | – | –
15 | CN(Cc1ccccc1)C(=O)CN1CCc2cc(O)ccc2C(O)C1 (racemic) | 1.58 µM | > 1 µM | – | –
16 | CC(C)(C)c1ccc(C(=O)CCCN2CCc3cc(OCc4ccccc4)ccc3C(O)C2)cc1 (racemic) | > 1 µM | 0.644 µM | > 1 µM | –

Row | Structure (SMILES) | Ki [1] | Ki [2] | Ki [3] | further results
17 | CC1(C)COC(CCCN2CCc3cc(OCc4ccccc4)ccc3C(O)C2)(c2ccc(F)cc2)OC1 (racemic) | > 1 µM | 1.42 µM | > 1 µM | –
18 | OC1CN(CCCCc2ccccc2)CCc2cc(OCc3ccccc3)ccc21 (racemic) | 1.05 µM | 0.187 µM | – | –
19 | OC1CN([C@H]2CC[C@H](c3ccccc3)CC2)CCc2cc(OCc3ccccc3)ccc21 (some centres not stated) | > 1 µM | 0.388 µM | 0.386 µM | –
20 | OC1CN(C2CCC3(CC2)OCCO3)CCc2cc(OCc3ccccc3)ccc21 (racemic) | 0.753 µM | 1.12 µM | – | –
21 | O=S(=O)(CCCN1CCc2cc(OCc3ccccc3)ccc2C(O)C1)c1ccccc1 (racemic) | 3.04 µM | 0.037 µM | – | –
22 | Oc1ccc2c(c1)CCN([C@H]1CC[C@H](c3ccccc3)CC1)CC2O (mixture of isomers) | 0.0089 µM | 0.009 µM | 0.2 µM | –
23 | COc1ccc(C(=O)CCCN2CCc3cc(OCc4ccccc4)ccc3C(O)C2)cc1 (racemic) | 4.5 µM | > 1 µM | > 1 µM | –
24 | OC1CN(CCCOc2ccccc2)CCc2cc(OCc3ccccc3)ccc21 (racemic) | 0.945 µM | 0.093 µM | 0.193 µM | –
25 | O=C(c1ccccc1)N1CCC(N2CCc3cc(OCc4ccccc4)ccc3C(O)C2)CC1 (racemic) | > 1 µM | > 1 µM | > 1 µM | –
26 | Oc1ccc2c(c1)CCN(C1CCC3(CC1)OCCO3)CC2O (racemic) | 0.658 µM | > 1 µM | > 1 µM | –
27 | OC1CN(C2COC(c3ccccc3)OC2)CCc2cc(OCc3ccccc3)ccc21 (racemic) | > 1 µM | 1 µM | 0.186 µM | –
28 | CN(Cc1ccccc1)C(=O)CN1CCc2cc(OCc3ccccc3)ccc2C(O)C1 (racemic) | 2.96 µM | 0.377 µM | > 1 µM | –
29 | COc1ccc2c(c1)CCN(CCCCc1ccccc1)CC2O (configuration not stated) | 0.554 µM | 0.0054 µM | – | IC50 [12]: 0.36 µM
30 | CC1(C)COC(CCCN2CCc3cc(OCc4ccccc4)ccc3C(O)C2)(c2ccc(C(C)(C)C)cc2)OC1 (racemic) | 0.9 µM | > 1 µM | > 1 µM | –
31 | O=C(c1ccccc1)N1CCC(N2CCc3cc(O)ccc3C(O)C2)CC1 (racemic) | 0.098 µM | 0.204 µM | > 1 µM | –
32 | CC(C(O)c1ccc(O)cc1)N1CCC(Cc2ccccc2)CC1 (configuration not stated) [IFENPRODIL] | – | – | – | half-life [5]: < 1 min; half-life [6]: 5 min; half-life [7]: < 5 min
